≈ marks a conversion by molar mass, not a printed value. Calls of active or inactive are those of the source. The rule behind the calls is not given here.
Key:
Candida albicans [1] = test: Antifungal activity against Candida albicans SC5314 after 24 hrs; type: functional
Method in brief: (§1)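 Overnight YPD cultures diluted in PBS (1/200 for C. albicans, 1/400 for C. glabrata). Cells treated with compound, or 2.5% DMSO as solvent control, for 24 h at 37 °C. CFUs then counted; MFC is the concentration giving 99% killing of the inoculum.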

Nakaseomyces glabratus = test: Antifungal activity against Candida glabrata BG2 after 24 hrs; type: functional; method in brief: as §1
Aspergillus fumigatus = test: Antifungal activity against Aspergillus fumigatus CBS 117202 after 24 hrs by two-fold dilution method; type: functional; details: CBS 117202, 24 h
Method in brief: (§2)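 Spores at 2×10^4 spores/mL in potato dextrose broth, incubated with a 2-fold compound dilution series for 24 h at 25 °C. Growth read by microspectrophotometry of the liquid cultures. MIC taken as the lowest concentration inhibiting fungal growth.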

Aspergillus flavus = test: Antifungal activity against Aspergillus flavus CBS111.45 after 24 hrs by two-fold dilution method; type: functional; details: CBS111.45, 24 h; method in brief: as §2
[2] = test system: Trichophyton mentagrophytes; test: Fungicidal activity against Trichophyton mentagrophytes B70554; type: functional, organism-based
Method in brief: (§3)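 Inoculum of 10^3 CFU in RPMI-MOPS added to prediluted compound, highest concentration 64 µM. Growth read by resazurin fluorescence (ex 550, em 590 nm). IC50 is 50% growth inhibition versus untreated controls. Three independent replicates.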

Trichophyton rubrum = test: Fungicidal activity against Trichophyton rubrum B68183; type: functional, organism-based; method in brief: as §3
Microsporum canis = test: Fungicidal activity against Microsporum canis B68128; type: functional; method in brief: as §3
Sporothrix schenckii = test: Fungicidal activity against Sporothrix schenckii B62482; type: functional, organism-based; method in brief: as §3
[3] = Cytotoxicity against human MRC5 SV2 cells after 72 hrs by fluorescence assay; type: cell-based
Method in brief: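 MRC-5 SV2 cells (10^4/well) grown in MEM with L-glutamine, NaHCO3 and 5% FCS. Incubated with compound 72 h at 37 °C, 5% CO2, then resazurin added for 24 h. Fluorescence read at ex 530, em 590 nm.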

[4] = Half life in human plasma; type: ADME, cell-free
[5] = Half life in mouse plasma; type: ADME, cell-free
Candida albicans [6] = test: Antifungal activity against Candida albicans SC5314 infected in BALB/c mouse assessed as reduction in reduction in fungal load in kidney at 10 mg/kg/day, ip for 5 days relative to vehicle-treated control; type: functional, organism-based
Method in brief: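 BALB/c mice given cyclophosphamide 100 mg/kg at 4 days and 24 h before infection and at 3 days after. Infected IV with 2×10^3 SC5314 cells in saline. Dosed IP daily for 5 days from 16 h post-infection, in DMSO/0.5% methylcellulose (5/95). Organs taken on day 7, homogenized and plated on BHI agar (18 h, 37 °C). CFU/g compared with vehicle.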

## C[C@@H]1[C@H](O)[C@@H](C)/C=C/C=C/C=C/C=C/C=C/C=C/C=C/[C@H](O[C@@H]2O[C@H](C)[C@@H](O)[C@H](N)[C@@H]2O)C[C@@H]2O[C@](O)(C[C@@H](O)C[C@@H](O)[C@H](O)CC[C@@H](O)C[C@@H](O)CC(=O)O[C@H]1C)C[C@H](O)[C@H]2C(=O)O [AMPHOTERICIN B]
Candida albicans [1]
  MFC99: 1.6 µg/mL (≈ 1.73 µM)

## CCN1CC(C)(C)OC(=O)C1CC(=O)NCc1ccccc1Cl (stereo not given)
Candida albicans [1]
  MFC99: 25 µg/mL (≈ 73.8 µM)

## CC(C)c1ccc(NC(=O)CC2C(=O)OC(C)(C)CN2C2CCCC2)cc1 (stereo not given)
Candida albicans [1]
  MFC99: >25 µg/mL

## CCN1CC(C)(C)OC(=O)C1CC(=O)NCc1ccc(Cl)c(Cl)c1 (stereo not given)
Candida albicans [1]
  MFC99: 12.5 µg/mL (≈ 33.5 µM)

## CCN1CC(C)(C)OC(=O)C1CC(=O)NCc1cccc(C(F)(F)F)c1 (stereo not given)
Candida albicans [1]
  MFC99: 25 µg/mL (≈ 67.1 µM)

## CC(C)c1ccc(NC(=O)CC2C(=O)OC(C)(C)CN2CC(F)(F)F)cc1 (stereo not given)
Candida albicans [1]
  MFC99: >25 µg/mL

## CCN1CC(C)(C)OC(=O)C1CC(=O)N1CCOCC1 (stereo not given)
Candida albicans [1]
  MFC99: >50 µg/mL

## CCN1CC(C)(C)OC(=O)C1CC(=O)NCc1ccc(Cl)cc1 (stereo not given)
Candida albicans [1]
  MFC99: 12.5 µg/mL (≈ 36.9 µM)
Nakaseomyces glabratus
  MFC99: 12.5 µg/mL (≈ 36.9 µM)
Aspergillus fumigatus
  MIC: 6.2 µg/mL (≈ 18.3 µM)
Aspergillus flavus
  MIC: 25 µg/mL (≈ 73.8 µM)
[2]
  IC50: 2.7 µg/mL (≈ 7.97 µM)
Trichophyton rubrum
  IC50: 2 µg/mL (≈ 5.9 µM)
Microsporum canis
  IC50: 2 µg/mL (≈ 5.9 µM)
Sporothrix schenckii
  IC50: 2.2 µg/mL (≈ 6.49 µM)
[3]
  CC50 at 72 h: > 20 µg/mL

## CCN1CC(C)(C)OC(=O)C1C(C)(C)C(=O)Nc1ccc(C(C)C)cc1 (stereo not given)
Candida albicans [1]
  MFC99: >50 µg/mL

## CCN1CC(C)(C)OC(=O)C1CC(=O)NC1CCCCC1 (stereo not given)
Candida albicans [1]
  MFC99: 50 µg/mL (≈ 169 µM)

## CCN1CC(C)(C)OC(=O)C1CC(=O)NCCC(C)(C)C (stereo not given)
Candida albicans [1]
  MFC99: 25 µg/mL (≈ 83.8 µM)

## CCN1CC(C)(C)OC(=O)C1CC(=O)N(C)c1ccccc1 (stereo not given)
Candida albicans [1]
  MFC99: >50 µg/mL

## CC(C)c1ccc(NC(=O)CC2C(=O)OC(C)(C)CN2Cc2ccccc2)cc1 (stereo not given)
Candida albicans [1]
  MFC99: >50 µg/mL

## CC(C)c1ccc(NC(=O)CC2C(=O)OC(C)(C)CN2c2ccccc2)cc1 (stereo not given)
Candida albicans [1]
  MFC99: >50 µg/mL

## CN(C/C=C/C#CC(C)(C)C)Cc1cccc2ccccc12 [TERBINAFINE]
[2]
  IC50: 0.02 µg/mL (≈ 0.0686 µM)
Trichophyton rubrum
  IC50: 0.02 µg/mL (≈ 0.0686 µM)

## CCN1CC(C)(C)OC(=O)C1CC(=O)Nc1ccnn1C (stereo not given)
Candida albicans [1]
  MFC99: >50 µg/mL

## CCN1CC(C)(C)OC(=O)C1CC(=O)NCc1cccc(OC)c1 (stereo not given)
Candida albicans [1]
  MFC99: 25 µg/mL (≈ 74.8 µM)

## CCN1CC(C)(C)OC(=O)C1CC(=O)Nc1cccnc1 (stereo not given)
Candida albicans [1]
  MFC99: >50 µg/mL

## CCN1C[C@@H](C)OC(=O)C1CC(=O)Nc1ccc(C(C)C)cc1 (stereo not given in full)
Candida albicans [1]
  MFC99: 12.5 µg/mL (≈ 39.3 µM)
[4]
  half-life: 55 min

## CCN1CC(C)(C)OC(=O)C1CC(=O)NCCc1ccccc1 (stereo not given)
Candida albicans [1]
  MFC99: 25 µg/mL (≈ 78.5 µM)

## CCN1C[C@@H](c2ccccc2)OC(=O)C1CC(=O)Nc1ccc(C(C)C)cc1 (stereo not given in full)
Candida albicans [1]
  MFC99: 12.5 µg/mL (≈ 32.9 µM)
[4]
  half-life: 31 min

## CCN1CCOC(=O)C1CC(=O)Nc1ccc(C(C)C)cc1 (stereo not given)
Candida albicans [1]
  MFC99: 12.5 µg/mL (≈ 41.1 µM)
Nakaseomyces glabratus
  MFC99: 12.5 µg/mL (≈ 41.1 µM)
Aspergillus fumigatus
  MIC: 12.5 µg/mL (≈ 41.1 µM)
[4]
  half-life: 22 min
[5]
  half-life: 32 min

## CCN1CC(C)(C)OC(=O)C1CC(=O)NCc1cccc(C)c1 (stereo not given)
Candida albicans [1]
  MFC99: 12.5 µg/mL (≈ 39.3 µM)

## CCN1C[C@H](c2ccccc2)OC(=O)C1CC(=O)Nc1ccc(C(C)C)cc1 (stereo not given in full)
Candida albicans [1]
  MFC99: 12.5 µg/mL (≈ 32.9 µM)
[4]
  half-life: 49 min

## CCN1CC(C)(C)OC(=O)C1CC(=O)Nc1ccc2scnc2c1 (stereo not given)
Candida albicans [1]
  MFC99: >50 µg/mL

## CCN1CC(C)(C)OC(=O)C1CC(=O)Nc1ccccn1 (stereo not given)
Candida albicans [1]
  MFC99: >50 µg/mL

## Clc1ccc(COC(Cn2ccnc2)c2ccc(Cl)cc2Cl)c(Cl)c1 (stereo not given) [MICONAZOLE]
Microsporum canis
  IC50: 0.02 µg/mL (≈ 0.0481 µM)
Sporothrix schenckii
  IC50: 0.12 µg/mL (≈ 0.288 µM)

## CCN1C(CC(=O)Nc2ccc(C(C)C)cc2)C(=O)OC(C)(C)C1(C)C (stereo not given)
Candida albicans [1]
  MFC99: >25 µg/mL

## CCN1CC(C)(C)OC(=O)C1CC(=O)NCc1cccs1 (stereo not given)
Candida albicans [1]
  MFC99: 25 µg/mL (≈ 80.5 µM)

## CCN1CC(C)(C)OC(=O)C1CC(=O)NCc1cccc(Cl)c1 (stereo not given)
Candida albicans [1]
  MFC99: 6.25 µg/mL (≈ 18.4 µM)

## CCN1CC(C)(C)OC(=O)C1CC(=O)Nc1ccc2c(ccn2C)c1 (stereo not given)
Candida albicans [1]
  MFC99: 12.5 µg/mL (≈ 36.4 µM)
Nakaseomyces glabratus
  MFC99: 50 µg/mL (≈ 146 µM)
Aspergillus fumigatus
  MIC: 3.1 µg/mL (≈ 9.03 µM)
Aspergillus flavus
  MIC: 25 µg/mL (≈ 72.8 µM)
[2]
  IC50: 11 µg/mL (≈ 32 µM)
Trichophyton rubrum
  IC50: 11 µg/mL (≈ 32 µM)
Microsporum canis
  IC50: 6.2 µg/mL (≈ 18.1 µM)
Sporothrix schenckii
  IC50: 10 µg/mL (≈ 29.1 µM)
[3]
  CC50 at 72 h: > 20 µg/mL

## CCN1CC(C)(C)OC(=O)C1CC(=O)NCC1CCCCC1 (stereo not given)
Candida albicans [1]
  MFC99: 25 µg/mL (≈ 80.5 µM)

## CCN1CC(C)(C)OC(=O)C1CC(=O)NCc1ccccc1 (stereo not given)
Candida albicans [1]
  MFC99: 12.5 µg/mL (≈ 41.1 µM)

## CCN1C[C@H](C)OC(=O)C1CC(=O)Nc1ccc(C(C)C)cc1 (stereo not given in full)
Candida albicans [1]
  MFC99: 12.5 µg/mL (≈ 39.3 µM)
[4]
  half-life: 57 min

## CCCN1CC(C)(C)OC(=O)C1CC(=O)Nc1ccc(C(C)C)cc1 (stereo not given)
Candida albicans [1]
  MFC99: >25 µg/mL

## CC(=O)N1CC(C)(C)OC(=O)C1CC(=O)Nc1ccc(C(C)C)cc1 (stereo not given)
Candida albicans [1]
  MFC99: >25 µg/mL

## CCN1CCOCC1CC(=O)Nc1ccc(C(C)C)cc1 (stereo not given)
Candida albicans [1]
  MFC99: >50 µg/mL

## CC(C)c1ccc(NC(=O)CC2C(=O)OC(C)(C)CN2C(C)C)cc1 (stereo not given)
Candida albicans [1]
  MFC99: >25 µg/mL

## CCN1CC(C)(C)OC(=O)C1CC(=O)Nc1c(C)noc1C (stereo not given)
Candida albicans [1]
  MFC99: >50 µg/mL

## CCN1CC(C)(C)OC(=O)C1CC(=O)NCc1ccco1 (stereo not given)
Candida albicans [1]
  MFC99: 50 µg/mL (≈ 170 µM)

## CCN1CC(C)(C)OC(=O)C1CC(=O)Nc1ccncn1 (stereo not given)
Candida albicans [1]
  MFC99: >50 µg/mL

## CC(C)c1ccc(NC(=O)CC2C(=O)OC(C)(C)CN2C2CC2)cc1 (stereo not given)
Candida albicans [1]
  MFC99: >25 µg/mL

## CC(C)c1ccc(NC(=O)CC2C(=O)OC(C)(C)CN2S(C)(=O)=O)cc1 (stereo not given)
Candida albicans [1]
  MFC99: >25 µg/mL

## CC(C)c1ccc(NC(=O)CC2C(=O)OC(C)(C)CN2C)cc1 (stereo not given)
Candida albicans [1]
  MFC99: >25 µg/mL

## CCN1CC(C)(C)OC(=O)C1CC(=O)Nc1ccncc1 (stereo not given)
Candida albicans [1]
  MFC99: >50 µg/mL

## CCN(CC)C(=O)CC1C(=O)OC(C)(C)CN1CC (stereo not given)
Candida albicans [1]
  MFC99: >50 µg/mL

## CCN1CC(CC)(CC)OC(=O)C1CC(=O)Nc1ccc(C(C)C)cc1 (stereo not given)
Candida albicans [1]
  MFC99: >25 µg/mL

## CCNC(=O)CC1C(=O)OC(C)(C)CN1CC (stereo not given)
Candida albicans [1]
  MFC99: 50 µg/mL (≈ 206 µM)

## CC(C)c1ccc(NC(=O)CC2NCC(C)(C)OC2=O)cc1 (stereo not given)
Candida albicans [1]
  MFC99: >25 µg/mL

## CC(C)c1ccc(NC(=O)CC2C(=O)OC(C)(C)CN2CCF)cc1 (stereo not given)
Candida albicans [1]
  MFC99: >25 µg/mL

## CCCNC(=O)CC1C(=O)OC(C)(C)CN1CC (stereo not given)
Candida albicans [1]
  MFC99: 25 µg/mL (≈ 97.5 µM)

## OC(Cn1cncn1)(Cn1cncn1)c1ccc(F)cc1F [FLUCONAZOLE]
Candida albicans [1]
  MFC99: >100 µg/mL
Candida albicans [6]
  Activity: Active

## CCN1CC(C)(C)OC(=O)C1CC(=O)NC1CCCC1 (stereo not given)
Candida albicans [1]
  MFC99: 50 µg/mL (≈ 177 µM)
